“And” between values parts separate entries of the source, which are not always exact repeats. Identical values can stand only once.
What was measured:
[1] = molecular target: Muscarinic acetylcholine receptor; test: Antagonist activity against Muscarinic acetylcholine receptor of rat bladder; type: functional
Method in brief: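 Longitudinal bladder strip (2 mm wide, urethra to apex) in PSS at 37 °C, recorded isometrically, equilibrated 30 min. Carbachol dose-response curves run at 30-min intervals, with the second taken as control. After 30 min antagonist incubation, the curve was repeated.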

[2] = molecular target: Muscarinic acetylcholine receptor; test: Antagonist activity against Muscarinic acetylcholine receptor of guinea pig heart.; type: functional, Cavia porcellus
[3] = molecular target: Muscarinic acetylcholine receptor; test: Antagonist activity against Muscarinic acetylcholine receptor of guinea pig ileum; type: functional, tissue-based, Cavia porcellus
[4] = molecular target: Muscarinic acetylcholine receptor; test: Antagonist activity against Muscarinic acetylcholine receptor of guinea pig heart; type: functional, Cavia porcellus

Structure (SMILES) | pA2 [1] | pA2 [2] | pA2 [3] | pA2 [4]
C[N+](C)(C)C[C@@H]1C[S@@+]([O-])C(C2CCCCC2)(C2CCCCC2)O1.[I-] (racemic) | 6.03 | 6.77 and 6.63 | 6.24 | 
C[N+](C)(C)C[C@@H]1C[S@+]([O-])C(C2CCCCC2)(C2CCCCC2)O1.[I-] (racemic) | 5.99 | 6.27 and 6.06 | 6.4 | 
C[N+](C)(C)C[C@@H]1C[S@@+]([O-])C(C2CCCCC2)(C2CCCCC2)O1.[I-] (stereo in doubt; (+)-4) | 5.51 | 5.55 and 5.4 | 5.81 | 
C[N+](C)(C)C[C@@H]1C[S@+]([O-])C(C2CCCCC2)(C2CCCCC2)O1.[I-] (stereo in doubt; (+)-6) | 6.27 | 6.45 and 6.31 | 6.32 | 

Now from value to compound:

pA2 [1] | pA2 [2] | pA2 [3] | pA2 [4] | Structure (SMILES)
6.26 | 6.38 | 6.95 | 6.12 | C[N+](C)(C)C[C@@H]1CSC(C2CCCCC2)(C2CCCCC2)O1.[I-] (racemic)
6.28 | 6.37 and 6.42 | 6.98 |  | C[N+](C)(C)C[C@@H]1CSC(C2CCCCC2)(C2CCCCC2)O1.[I-] (stereo in doubt; (+)-2)
6.34 | 6.02 and 6.05 | 6.92 |  | C[N+](C)(C)C[C@@H]1CSC(C2CCCCC2)(C2CCCCC2)O1.[I-] (stereo in doubt; (-)-2)
6.36 | 6.79 and 6.65 | 6.69 |  | C[N+](C)(C)C[C@@H]1C[S@@+]([O-])C(C2CCCCC2)(C2CCCCC2)O1.[I-] (stereo in doubt; (-)-4)
5.48 | 5.61 and 5.59 | 5.92 |  | C[N+](C)(C)C[C@@H]1C[S@+]([O-])C(C2CCCCC2)(C2CCCCC2)O1.[I-] (stereo in doubt; (-)-6)

Reference: ChEMBL document CHEMBL1124301, “Enantioselectivity of muscarinic antagonists. 2,2-Dicyclohexyl-5-[(dimethylamino)methyl]-1,3-oxathiolane methiodides and related 3-oxides” (J Med Chem, 1988)
